Measurements from ChEMBL document CHEMBL4673268, “The optimization of a novel selective antagonist for human M muscarinic acetylcholine receptor” (Bioorg Med Chem Lett, 2020).
The source made the active and inactive calls. No cut-off for these calls is given here.

Legend:
[1] = target: T1, Muscarinic acetylcholine receptor M1 (Homo sapiens, UniProt P11229); assay: Displacement of [3H]-NMS from muscarinic M1 receptor (unknown origin) expressed in CHO-K1 cell membranes assessed as inhibition constant by radioligand competition analysis; parameters: species or system Cell membrane
T1 sequence (P11229 whole entry): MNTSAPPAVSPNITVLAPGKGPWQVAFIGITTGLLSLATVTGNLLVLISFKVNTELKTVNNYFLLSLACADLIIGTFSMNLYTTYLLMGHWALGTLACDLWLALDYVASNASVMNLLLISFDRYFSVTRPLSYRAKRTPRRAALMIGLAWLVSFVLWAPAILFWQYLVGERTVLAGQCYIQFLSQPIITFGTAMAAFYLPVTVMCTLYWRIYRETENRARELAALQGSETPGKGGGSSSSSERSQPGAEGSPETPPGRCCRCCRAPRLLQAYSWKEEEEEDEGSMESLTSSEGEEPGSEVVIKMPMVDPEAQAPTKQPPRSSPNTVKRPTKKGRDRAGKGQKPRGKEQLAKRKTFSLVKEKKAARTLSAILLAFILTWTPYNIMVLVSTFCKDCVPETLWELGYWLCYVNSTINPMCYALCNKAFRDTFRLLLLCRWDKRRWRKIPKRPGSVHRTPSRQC
How it was run: (§1)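 Inhibition constants came from radioligand competition binding. Acetylcholine and atropine were included as positive controls for competitive binding. Values are given as mean ± SEM.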

[2] = target: Muscarinic acetylcholine receptors; M1 & M2 (Homo sapiens) (UniProt P11229+P08172); assay: Selectivity for human muscarinic M2 receptor over muscarinic M1 receptor (unknown origin); format: protein assay
[3] = target: T2, Muscarinic acetylcholine receptor M2 (Homo sapiens, UniProt P08172); assay: Antagonist activity at human muscarinic M2 receptor expressed in CHO cells co-expressing Galpha15 assessed as inhibition of acetylcholine-induced calcium mobilization relative to acetylcholine; format: functional, cell-based
T2 sequence (P08172 whole entry): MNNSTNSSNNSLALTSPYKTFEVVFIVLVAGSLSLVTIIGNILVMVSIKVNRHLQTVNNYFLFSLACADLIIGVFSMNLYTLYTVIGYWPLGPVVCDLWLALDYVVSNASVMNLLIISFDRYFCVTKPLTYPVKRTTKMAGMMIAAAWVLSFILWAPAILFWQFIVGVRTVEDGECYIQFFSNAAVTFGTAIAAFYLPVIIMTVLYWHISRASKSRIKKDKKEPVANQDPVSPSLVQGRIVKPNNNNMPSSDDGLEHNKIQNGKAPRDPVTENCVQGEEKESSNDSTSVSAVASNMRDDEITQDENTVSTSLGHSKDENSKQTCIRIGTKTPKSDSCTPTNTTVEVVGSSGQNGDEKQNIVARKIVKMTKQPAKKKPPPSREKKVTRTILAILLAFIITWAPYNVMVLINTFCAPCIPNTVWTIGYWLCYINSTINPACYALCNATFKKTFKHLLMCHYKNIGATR

[4] = target: T2, Muscarinic acetylcholine receptor M2; assay: Displacement of [3H]-NMS from muscarinic M2 receptor (unknown origin) expressed in CHO-K1 cell membranes assessed as inhibition constant by radioligand competition analysis; parameters: species or system Cell membrane
[5] = target: T3, Muscarinic acetylcholine receptor M4 (Homo sapiens, UniProt P08173); assay: Displacement of [3H]-NMS from muscarinic M4 receptor (unknown origin) expressed in CHO-K1 cell membranes assessed as inhibition constant by radioligand competition analysis; parameters: species or system Cell membrane; how it was run: as §1
T3 sequence (P08173 whole entry): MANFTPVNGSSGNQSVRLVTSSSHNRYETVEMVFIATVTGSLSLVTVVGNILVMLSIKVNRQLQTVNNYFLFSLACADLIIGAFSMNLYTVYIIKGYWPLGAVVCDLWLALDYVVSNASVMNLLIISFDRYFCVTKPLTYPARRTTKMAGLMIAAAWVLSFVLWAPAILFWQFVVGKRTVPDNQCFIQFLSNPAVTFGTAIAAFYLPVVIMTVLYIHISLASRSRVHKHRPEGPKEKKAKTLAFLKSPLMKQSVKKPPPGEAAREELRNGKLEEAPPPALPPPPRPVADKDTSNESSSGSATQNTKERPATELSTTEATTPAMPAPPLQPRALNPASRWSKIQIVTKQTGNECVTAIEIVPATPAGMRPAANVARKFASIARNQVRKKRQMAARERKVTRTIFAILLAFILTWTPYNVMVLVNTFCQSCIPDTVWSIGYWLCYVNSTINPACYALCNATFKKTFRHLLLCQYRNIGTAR

[6] = target: T4, Muscarinic acetylcholine receptor M2 (Homo sapiens) (UniProt P08172); assay: Antagonist activity at muscarinic M2 receptor (unknown origin) at 100 uM by acetylcholine titration assay; conditions: filed as antagonist
T4 sequence (whole entry): T2 sequence (P08172 whole entry)
How it was run: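 Acetylcholine titration curves were run in a radioligand binding format, without and with test ligand at 100 μM. A rightward shift of the ACh curve was taken to indicate negative allosteric modulation, and no shift to indicate orthosteric antagonism.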

[7] = target: Muscarinic acetylcholine receptor M2 and M4 (Homo sapiens) (UniProt P08173+P08172); assay: Selectivity for human muscarinic M2 receptor over muscarinic M4 receptor (unknown origin); format: protein assay
[8] = target: Muscarinic acetylcholine receptor M3 (Homo sapiens, UniProt P20309); assay: Displacement of [3H]-NMS from muscarinic M3 receptor (unknown origin) expressed in CHO-K1 cell membranes assessed as inhibition constant by radioligand competition analysis; parameters: species or system Cell membrane; how it was run: as §1
[9] = target: Muscarinic acetylcholine receptors; M2 & M3 (Homo sapiens) (UniProt P20309+P08172); assay: Selectivity for human muscarinic M2 receptor over muscarinic M3 receptor (unknown origin); format: protein assay
Chain of Muscarinic acetylcholine receptors; M2 & M3 (Homo sapiens) (P20309 whole entry, looked up, one chain of several): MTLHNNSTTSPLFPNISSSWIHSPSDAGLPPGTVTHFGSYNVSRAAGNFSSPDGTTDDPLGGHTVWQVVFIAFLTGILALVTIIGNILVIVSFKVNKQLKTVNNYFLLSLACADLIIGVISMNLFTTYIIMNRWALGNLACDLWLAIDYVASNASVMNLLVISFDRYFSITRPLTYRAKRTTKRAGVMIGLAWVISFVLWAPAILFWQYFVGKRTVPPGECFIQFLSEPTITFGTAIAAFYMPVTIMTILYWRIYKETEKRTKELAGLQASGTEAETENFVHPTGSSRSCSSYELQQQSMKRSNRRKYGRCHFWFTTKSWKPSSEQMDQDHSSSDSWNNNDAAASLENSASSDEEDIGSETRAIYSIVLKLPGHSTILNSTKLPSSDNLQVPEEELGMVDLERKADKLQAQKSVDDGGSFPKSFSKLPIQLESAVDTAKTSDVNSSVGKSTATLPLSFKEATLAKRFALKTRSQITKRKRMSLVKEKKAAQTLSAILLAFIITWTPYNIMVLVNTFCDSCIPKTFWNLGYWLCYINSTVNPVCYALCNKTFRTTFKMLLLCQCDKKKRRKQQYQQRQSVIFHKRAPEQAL

Chain of Muscarinic acetylcholine receptor M3 (P20309 whole entry): as the sequence (P20309 whole entry, looked up, one chain of several) above

Compound: O=C(CCN1CCCc2ccccc21)Nc1cccc2cccnc12
- Ki [1]: 4.9 µM
- Ratio [2]: 8
- IC50 [3]: 0.479 µM
- Ki [4]: 0.617 µM
- Ki [5]: 18.2 µM
- Activity [6]: Active
- Ratio [7]: 30
- Ki [8]: > 100 µM
- Ratio [9]: > 250
